Screens as filed in PubChem BioAssay.
Most compounds without a hit are left out; they make up all but 2.3% or so of the library.
HIV Env fusion: inhibitors of HIV Env-mediated cell fusion | HeLa-JRFL Env/CEM21 cell fusion, luciferase | inhibition, % at 12.3 µM | 1.1% of 360,000 active | AID 651610;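 active = mean replicate inhibition score of at least 50 and every replicate individually at or above 50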
Rtt109 HAT inh: inhibitors of Candida albicans Rtt109/Vps75 histone acetyltransferase; purified Rtt109/Vps75, ThioGlo CoA-SH fluorescence, 4 h; Q5AAJ8; 0.16% of 330,000 active; inhibition, % at 34.9 µM; AID 540336;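 active = inhibition of at least 50% in every replicate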
Target sequence (Q5AAJ8 whole entry, looked up): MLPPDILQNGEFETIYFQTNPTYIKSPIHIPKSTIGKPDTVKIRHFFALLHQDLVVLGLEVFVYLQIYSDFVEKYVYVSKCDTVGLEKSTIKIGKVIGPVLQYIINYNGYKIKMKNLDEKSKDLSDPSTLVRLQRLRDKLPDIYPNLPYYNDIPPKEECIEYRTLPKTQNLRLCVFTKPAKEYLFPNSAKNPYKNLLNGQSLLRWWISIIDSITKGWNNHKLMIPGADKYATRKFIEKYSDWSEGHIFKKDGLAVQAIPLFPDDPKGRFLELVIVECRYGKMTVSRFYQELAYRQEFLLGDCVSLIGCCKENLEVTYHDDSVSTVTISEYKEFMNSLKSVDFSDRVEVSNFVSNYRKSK
N-glyco inh: blocks N-linked glycosylation in D54 reporter cells. D54 ERlucT glycosylation luciferase reporter, 24 h; percent of 100 nM tunicamycin response. reporter increase, % at 12.5 µM. 0.23% of 360,000 active;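 active = mean luciferase reporter signal, scaled so untreated is 0 and the glycosylation-blocking control 100, at or above a set limit in every replicate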;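 also: luciferase carries N-glycosylation sites so blocking glycosylation raises the light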
PfHsp90 set2: inhibits growth of yeast expressing Plasmodium falciparum Hsp90. S. cerevisiae expressing PfHsp90, BacTiter-Glo ATP, 48 h; yeast lacking PDR1 and PDR3 efflux regulators. inhibition, % at 9.4 µM. 0.32% of 310,000 active. AID 504621;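 active = every replicate shows inhibition above about 80%, whatever the replicate mean, limit read from the data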
PAX8 inh HTS: inhibitors of PAX8 transcriptional activity in RMG-I cells; RMG-I TPO-luciferase reporter, SteadyGlo, 24 h; 1.2% of 360,000 active; inhibition, % at 12.6 µM;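 active = mean replicate inhibition at least 60% with every replicate also reaching 60%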;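 also: luciferase light reporting Pax8 driven TPO promoter activity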
Arr AP2 block: inhibitors of human beta-arrestin and AP2 interaction. AID 504490. inhibition, % at 10 µM. 0.31% of 340,000 active. FITC-arrestin peptide / GST-AP2 beads, flow cytometry; AP2 beta2 appendage carries R879A mutation;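 active = inhibition above a set limit, near 3 SD of compounds lacking own fluorescence, cut at about 54% in these data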
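Test system: GST-tagged AP2 beta2-adaptin appendage (R879A) on 4 µm glutathione beads; also added: fluorescein-tagged arrestin peptide at 50 nM final; timing: 12 min plus 1 h, RT; signal: flow cytometry, FL1 (488/535 nm); read-out: percent drop in bead-associated FITC signal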
Arr AP2 CP1: blocks beta-arrestin peptide binding to human AP2. shares compounds with Arr AP2 block. GST-AP2 beads, FITC arrestin peptide binding, flow cytometry; GST-fused beta2-adaptin appendage, R879A mutant. inhibition, % at 10 µM. 2% of 1,300 active;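 active = inhibition above a set limit, roughly 3 SD of non-fluorescent compound noise, cut at about 38% in these data; inactive = inhibition at or below that limit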;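 also: loss of bead fluorescence from 50 nM FITC arrestin peptide bound to appendage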
GST GSH counter: counter-screen for beta-arrestin AP2 inhibitors: GST-GSH bead binding. 2% of 1,300 active. AID 588338. GST-fluorescein binding to GSH beads, fluorescence. inhibition, % at 10 µM. shares compounds with Arr AP2 block;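 active = inhibition above 50%, about 3 SD of the inhibition seen with non-fluorescent compounds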;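 also: fluorescein maleimide labelled GST captured on 4 micron glutathione beads; higher means more loss of bead fluorescence from quenching or blocked binding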
Numbers stand for hits.

What do the screens show for `CC(=O)N(C)C[C@H]1Oc2cc(C#Cc3ccccc3)ccc2S(=O)(=O)N([C@@H](C)CO)C[C@@H]1C`?
HIV Env fusion: inactive

How did O=C(Nc1ccc(Cl)cc1)C1=Cc2cc(Cl)ccc2OC1 do in these assays?
Rtt109 HAT inh: inactive; N-glyco inh: inactive; PfHsp90 set2: inactive; Arr AP2 block: inactive

How did Cc1nn(-c2ccc(F)cc2)c(Cl)c1/C=C/C(=O)OCC(=O)Nc1c(F)c(F)c(F)c(F)c1F do in these assays?
HIV Env fusion: inactive; Rtt109 HAT inh: inactive; N-glyco inh: inactive; PfHsp90 set2: inactive; PAX8 inh HTS: inactive; Arr AP2 block: 104.1; Arr AP2 CP1: inactive; GST GSH counter: inactive

What do the screens show for `Cc1ccc(NC(=O)[C@@H]2CCCN2S(=O)(=O)c2ccccc2F)cc1S(=O)(=O)N1CCOCC1`?
HIV Env fusion: inactive; Rtt109 HAT inh: inactive; N-glyco inh: inactive; PfHsp90 set2: inactive; PAX8 inh HTS: inactive; Arr AP2 block: inactive

How did CCOC(=O)C1=C(C)Nc2ccc(C)cc2S1 do in these assays?
HIV Env fusion: inactive; Rtt109 HAT inh: inactive; N-glyco inh: inactive; PfHsp90 set2: inactive; PAX8 inh HTS: inactive; Arr AP2 block: inactive

How did Cc1noc(C)c1NC(=O)N(C)C[C@H]1Oc2ncc(C#CCN(C)C)cc2C(=O)N([C@@H](C)CO)C[C@H]1C do in these assays?
HIV Env fusion: inactive

What do the screens show for `COc1ccccc1-c1cnc2c(c1)C(=O)N([C@H](C)CO)C[C@H](C)[C@H](CN(C)CC1CC1)O2`?
HIV Env fusion: inactive

How did Cn1c(N)c(C(=O)COC(=O)c2cncc(Br)c2)c(=O)n(C)c1=O do in these assays?
HIV Env fusion: inactive; Rtt109 HAT inh: inactive; N-glyco inh: inactive; PfHsp90 set2: inactive; PAX8 inh HTS: inactive; Arr AP2 block: 60.8; Arr AP2 CP1: inactive; GST GSH counter: inactive

How did CCOC(=O)C1=C(COC(=O)Cc2ccccc2)NC(=O)NC1C (stereo not drawn) do in these assays?
HIV Env fusion: inactive; Rtt109 HAT inh: inactive; N-glyco inh: inactive; PfHsp90 set2: inactive; PAX8 inh HTS: inactive; Arr AP2 block: inactive; Arr AP2 CP1: inactive; GST GSH counter: inactive

What do the screens show for `Cc1ccccc1-c1cnc2c(c1)C(=O)N([C@@H](C)CO)C[C@H](C)[C@H](CN(C)C(=O)CN(C)C)O2`?
HIV Env fusion: inactive

What do the screens show for `COc1ccc(CN(C)C[C@@H]2OCCCC[C@@H](C)Oc3ccc(NC(=O)Nc4c(C)noc4C)cc3C(=O)N([C@H](C)CO)C[C@@H]2C)cc1`?
HIV Env fusion: inactive; PAX8 inh HTS: inactive

How did Cn1c(N)c(C(=O)COC(=O)CCC2CCCCC2)c(=O)n(C)c1=O do in these assays?
HIV Env fusion: inactive; Rtt109 HAT inh: inactive; N-glyco inh: inactive; PfHsp90 set2: inactive; PAX8 inh HTS: inactive; Arr AP2 block: 55.4; Arr AP2 CP1: inactive; GST GSH counter: inactive

Results for O=C(C[C@@H]1C=C[C@@H](NC(=O)Cc2cccnc2)[C@H](CO)O1)Nc1ccc(-c2ccccc2)cc1 ?
PAX8 inh HTS: inactive

Results for CCOC(=O)C1=C(COC(=O)Cc2ccc(Cl)cc2)NC(=O)NC1C (stereo not drawn) ?
HIV Env fusion: inactive; Rtt109 HAT inh: inactive; N-glyco inh: inactive; PfHsp90 set2: inactive; PAX8 inh HTS: inactive; Arr AP2 block: inactive; Arr AP2 CP1: inactive; GST GSH counter: inactive

Results for Cn1c(=O)[nH]c(=O)c2c1nc(N1CCCCCC1)n2Cc1cccc2ccccc12 ?
Rtt109 HAT inh: inactive; N-glyco inh: inactive; PfHsp90 set2: inactive; Arr AP2 block: 99.5; Arr AP2 CP1: inactive; GST GSH counter: inactive

Results for COCCn1c(=S)[nH]c2cc(C(=O)N3CCC(C(N)=O)(N4CCCCC4)CC3)ccc2c1=O ?
HIV Env fusion: inactive; Rtt109 HAT inh: inactive; N-glyco inh: inactive; PfHsp90 set2: inactive; Arr AP2 block: inactive

Results for CC(=O)/C(=N\Nc1cccc(Cl)c1)Sc1nnc(-c2ccccc2)n1-c1ccccc1 ?
Rtt109 HAT inh: inactive; N-glyco inh: inactive; PfHsp90 set2: inactive; PAX8 inh HTS: inactive; Arr AP2 block: 105.1; Arr AP2 CP1: inactive; GST GSH counter: inactive

What do the screens show for `Cc1cccc(S(=O)(=O)N2CCCCN3[C@H](CO)[C@@H](c4ccc(C#CC(C)C)cc4)[C@@H]3C2)c1`?
PAX8 inh HTS: inactive

How did CCCC(=O)Nc1ccc2c(c1)C(=O)N(C)[C@@H]1CC[C@H](CC(=O)N3CCc4ccccc4C3)O[C@H]1CO2 do in these assays?
HIV Env fusion: inactive; PAX8 inh HTS: inactive

How did CC(C)COC(=O)N(C)C[C@H]1OCc2cnnn2CCCC(=O)N([C@@H](C)CO)C[C@@H]1C do in these assays?
HIV Env fusion: inactive

How did CCCN1[C@@H]2c3ccc(-c4ccc(C(=O)N(C)C)cc4)c(=O)n3C[C@@H]2[C@@H](CO)[C@@H]1C(=O)NCCOC do in these assays?
HIV Env fusion: inactive

Results for CO[C@H]1CN(C)C(=O)c2cc(NS(=O)(=O)CC(F)(F)F)ccc2OC[C@@H](C)N(C(=O)NC(C)C)C[C@H]1C ?
HIV Env fusion: inactive; PAX8 inh HTS: inactive

What do the screens show for `CCOC(=O)C1=C(COC(=O)CCc2ccc(F)cc2)NC(=O)NC1C` (stereo not drawn)?
HIV Env fusion: inactive; Rtt109 HAT inh: inactive; N-glyco inh: inactive; PfHsp90 set2: inactive; PAX8 inh HTS: inactive; Arr AP2 block: inactive; Arr AP2 CP1: inactive; GST GSH counter: inactive

Results for O=C(CCNC(=O)c1ccc(Br)cc1)NCc1ccccc1F ?
HIV Env fusion: inactive; Rtt109 HAT inh: inactive; N-glyco inh: inactive; PfHsp90 set2: inactive; PAX8 inh HTS: inactive; Arr AP2 block: 55.1; Arr AP2 CP1: inactive; GST GSH counter: inactive

Results for O=C(C[C@H]1CC[C@@H]2[C@H](COC[C@@H](O)CN2C(=O)Nc2ccc(Cl)c(Cl)c2)O1)NCc1ccc(Cl)cc1 ?
PAX8 inh HTS: inactive

How did Cc1nc2ccc(F)cc2cc1C(=O)NCC1CCCO1 (stereo not drawn) do in these assays?
Rtt109 HAT inh: inactive; N-glyco inh: inactive; PfHsp90 set2: inactive; Arr AP2 block: 104.8; Arr AP2 CP1: inactive; GST GSH counter: inactive

Results for CCNC(=O)C[C@@H]1CC[C@@H]2[C@H](COc3ccc(NC(=O)c4ccc(F)c(F)c4)cc3C(=O)N2C)O1 ?
PAX8 inh HTS: inactive

Results for CC1CC(C)CN(C(=O)COC(=O)c2nccnc2N)C1 (stereo not drawn) ?
Rtt109 HAT inh: inactive; N-glyco inh: inactive; PfHsp90 set2: inactive; PAX8 inh HTS: inactive; Arr AP2 block: 62.8; Arr AP2 CP1: inactive; GST GSH counter: inactive
